The source made the active and inactive calls. No cut-off for these calls is given here.
Legend:
RKO [1] = test: Induction of apoptosis in RKO cells; type: functional, cell-based; conditions: Homo sapiens
RKO [2] = test: Stabilization of p53 level in RKO cells; type: functional, cell-based; conditions: Homo sapiens
RKO/E6 = test: Induction of apoptosis in RKO/E6 cells; type: functional, cell-based; conditions: Homo sapiens
Outline: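 RKO/E6 cells are RKO cells expressing HPV16 E6 protein, which inactivates endogenous p53. They are used to test p53 dependence of the apoptotic response.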

RPE = test: Induction of p21WAF1/CIP1 level in RPE cells; type: functional, cell-based; conditions: Homo sapiens
Outline: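 Primary human retinal pigment epithelial (RPE) cells were exposed to each compound at 1–20 µM for 24 h. Whole-cell extracts were resolved by SDS 12% polyacrylamide gel electrophoresis and read out by Western blotting.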

RKO [3] = test: Cell cycle arrest in RKO cells by accumulation at G1 phase; type: functional, Homo sapiens
RKO [4] = test: Cell cycle arrest in RKO cells by accumulation at G2/M phase; type: functional, cell-based; conditions: Homo sapiens
RKO [5] = test: Cell cycle arrest in RKO cells by accumulation at G2 phase; type: functional, cell-based; conditions: Homo sapiens

With `O=c1nc2n(-c3ccc(Cl)cc3)c3ccc(C(F)(F)F)cc3cc-2c(=O)[nH]1` as the compound, how does the Activity (RKO [1]) read?
The Activity was “inactive”.

What about the Activity (RKO [2]) of the same compound?
The Activity was “inactive”.

And the Activity (RKO/E6)?
The Activity was “inactive”.

What about the Activity (RPE) of the same compound?
The Activity was “inactive”.

`Cc1ccc(-n2c3nc(=O)[nH]c(=O)c-3cc3c(C(F)(F)F)cccc32)cc1` was tested. Which Activity (RKO [1]) did it give?
The Activity was “inactive”.

And the Activity (RKO [3])?
Its Activity is 62%.

And the Activity (RKO [2])?
The Activity was “inactive”.

What about the Activity (RKO/E6) of the same compound?
The Activity was “inactive”.

What about the Activity (RPE) of the same compound?
The Activity was “inactive”.

`O=c1nc2n(-c3ccccc3Cl)c3ccc([N+](=O)[O-])cc3cc-2c(=O)[nH]1` was tested. Which Activity (RKO [4]) did it give?
Its Activity is “Active”.

What about the Activity (RKO [5]) of the same compound?
Its Activity is “Active”.

And the Activity (RKO [2])?
The Activity was “Active”.

And the Activity (RKO/E6)?
The Activity was “Active”.

What about the Activity (RPE) of the same compound?
Its Activity is “Active”.

Which results are given for `O=c1nc2n(-c3ccc(Cl)cc3)c3cccc(Cl)c3cc-2c(=O)[nH]1`?
Activity (RKO [3]; Homo sapiens): Active; Activity (RKO [2]): Active; Activity (RKO/E6): inactive; Activity (RPE): Active

Which results are given for `O=c1nc2n(-c3ccccc3Cl)c3cccc(Cl)c3cc-2c(=O)[nH]1`?
Activity (RKO [4]): Active; Activity (RKO [5]): Active; Activity (RKO [2]): Active; Activity (RKO/E6): Active

With `Cc1ccc(-n2c3nc(=O)[nH]c(=O)c-3cc3c(Cl)cccc32)cc1` as the compound, how does the Activity (RKO [3]) read?
The Activity was 73%.

What about the Activity (RKO [2]) of the same compound?
Its Activity is “Active”.

What about the Activity (RKO/E6) of the same compound?
Its Activity is “inactive”.

What about the Activity (RPE) of the same compound?
The Activity was “Active”.

`O=c1nc2n(-c3cccc(Cl)c3)c3ccc([N+](=O)[O-])cc3cc-2c(=O)[nH]1` was tested. Which Activity (RKO [3]) did it give?
Its Activity is 75%.

And the Activity (RKO [2])?
The Activity was “Active”.

And the Activity (RKO/E6)?
Its Activity is “inactive”.

What about the Activity (RPE) of the same compound?
The Activity was “Active”.

From ChEMBL document CHEMBL1144520, “Synthesis of 5-deazaflavin derivatives and their activation of p53 in cells” (2007)
